Results published in paper PMC5034689 (Molecular Metabolism, 2016).

Columns and labels:
[1] = Plasma and tissue availability after a single intraperitoneal TNP injection; assay type: in vivo, mice
In short: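 Chow-fed mice received a single i.p. injection (20 mg/kg) in DMSO:Tween 80:water (1:1:8). Plasma levels were followed 1–6 h after dosing. Liver, skeletal muscle, white and brown adipose tissue and brain were collected 6 h after dosing to measure tissue concentrations.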

HFD-fed mice = experiment: Long-term TNP for protection against DIO; assay type: in vivo, C57BL6 mice
In short: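 Male C57BL6 mice, chow-fed to 2 months of age, started HFD together with daily injections (10 mg/kg; vehicle DMSO:Tween 80:water 1:1:8) for 10 weeks, n = 6/group, 23 °C. Body weight was recorded weekly. In week 5, CLAMS ran 36 h acclimatization then 48 h of VO2, VCO2 and locomotor recording. RER = VCO2/VO2, and EE was normalized to lean mass. Week-7 food intake was measured by BioDAQ (2 days acclimatization, 4 days recorded).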

CYP3A4 = CYP3A4 (Homo sapiens, UniProt P08684); experiment: CYP450 inhibition in human hepatic microsomes, CYP3A4; assay type: in vitro ADME; settings: liver microsomes, probe midazolam (hydroxylation to 1′-hydroxymidazolam)
[2] = Plasma protein binding, equilibrium dialysis, human; assay type: in vitro ADME
In short: (§1)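 Binding was measured by rapid equilibrium dialysis in triplicate, starting at 1 μM drug in the plasma chamber against PBS. Plates were shaken 6 h at 37 °C. Samples were matrix-matched to 1:1 plasma:PBS and quantified by LC-MS/MS. Fraction bound = ([plasma] − [PBS])/[plasma].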

CYP2D6 = CYP2D6 (Homo sapiens, UniProt P10635); experiment: CYP450 inhibition in human hepatic microsomes, CYP2D6; assay type: in vitro ADME; settings: liver microsomes, probe bufuralol (hydroxylation to 4′-hydroxybufuralol)
DIO mice [3] = experiment: Short-term TNP treatment of DIO mice; assay type: in vivo, C57BL6 mice; settings: 20 mg/kg BW daily
In short: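 Mice fed HFD for 8 weeks received daily 20 mg/kg test compound with continued HFD (vehicle n = 6, treated n = 8). Food intake was measured after 7 days. GTT (glucose 2 g/kg i.p.) and ITT (insulin 0.75 U/kg i.p.) were done on days 12 and 17 after a 5 h fast. Tissues were taken on day 18. Akt S473 was immunoblotted from RIPA lysates, with densitometry n = 3.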

DIO mice [4] = experiment: Long-term TNP treatment of DIO mice at thermoneutral temperature; assay type: in vivo
In short: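 Following the initial phase, vehicle or test compound was injected for another 8 weeks, n = 6/group. Body weight was recorded weekly. ITT was done at week 4: 5 h fast, human insulin 0.75 U/kg i.p., tail-vein glucometer. At 8 weeks, mice were sacrificed after a 5 h fast. Cardiac-puncture serum was assayed for cholesterol and HDL by a metabolic core.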

lean/CD-fed mice = experiment: Single dose of TNP in chow; assay type: in vivo; settings: single dose 20 mg/kg BW
In short: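 Chow-fed lean or DIO mice (n = 4/group) received one 20 mg/kg injection, were fasted 5 h, then given GTT (glucose 2 g/kg i.p., tail-vein glucometer from time 0). Mice were then sacrificed for tissues and cardiac-puncture serum. Insulin was measured by ultra-sensitive ELISA and TAG by a metabolic core. Akt S473 was immunoblotted (T308 also in IWAT), with densitometry n = 3.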

cortical neurons = settings: cited from earlier work
[5] = test system: human promyelocytic leukemia (HL60) cells; settings: cited from earlier work
3T3L1 adipocytes = experiment: Glycerol assay for lipolysis in adipocytes; assay type: cell-based; settings: TNP 1 μM, isoproterenol 10 μM
In short: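 3T3-L1 preadipocytes were differentiated for 7 days. Adipocytes were pretreated 4 h with DMSO or 1 μM test compound in DMEM with 0.5% fatty-acid-free BSA. Medium was then replaced, with or without isoproterenol (10 μM), and compound was kept on throughout. Glycerol released into the medium was measured with a commercial kit.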

CYP2C9 = CYP2C9 (Homo sapiens, UniProt P11712); experiment: CYP450 inhibition in human hepatic microsomes, CYP2C9; assay type: in vitro ADME; settings: liver microsomes, probe tolbutamide (hydroxylation to hydroxytolbutamide)
[6] = Plasma protein binding, equilibrium dialysis, summary over species; assay type: in vitro ADME; settings: human, mouse, rat
In short: as §1

IP6K1-KO mice = experiment: Long-term TNP for reversal of DIO in IP6K1-KO mice; assay type: in vivo
In short: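 Inbred IP6K1-KO mice (seventh generation) and WT littermates, n = 4/group, received HFD for 8 weeks, then daily injections (10 mg/kg) with continued HFD for 10 weeks. GTT was done at week 5: 5 h fast, glucose 2 g/kg i.p., tail-vein glucometer readings including time 0. After 10 weeks, fat, lean and fluid masses were measured by LF-NMR, and mice were sacrificed after a 5 h fast.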

[7] = Hepatic microsomal stability, human; assay type: in vitro ADME; settings: liver microsomes, pH 7.4
In short: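 Test compound (1 μM) was incubated with liver microsomes (1 mg/ml) and 1 mM NADPH in 100 mM potassium phosphate, pH 7.4. Aliquots were taken at 0, 5, 10, 20, 40 and 60 min and analysed by LC-MS/MS. Loss of parent was expressed as half-life.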

MIN6 cells = settings: cited from earlier work
chow-fed male mice = experiment: Long-term TNP treatment on fertility of chow-fed male mice; assay type: in vivo; settings: 10 mg/kg BW daily for 15 weeks, chow-fed WT
In short: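 Six-week-old chow-fed male mice were injected daily with 10 mg/kg test compound for 4 weeks. They were then used for breeding while injections continued another 11 weeks (15 weeks total). Each male took part in 4 rounds of harem breeding, the last after 14 weeks of treatment.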

[8] = 10 mg/kg BW daily, 5th week, CLAMS

CYP3A4, sequence (P08684 whole entry): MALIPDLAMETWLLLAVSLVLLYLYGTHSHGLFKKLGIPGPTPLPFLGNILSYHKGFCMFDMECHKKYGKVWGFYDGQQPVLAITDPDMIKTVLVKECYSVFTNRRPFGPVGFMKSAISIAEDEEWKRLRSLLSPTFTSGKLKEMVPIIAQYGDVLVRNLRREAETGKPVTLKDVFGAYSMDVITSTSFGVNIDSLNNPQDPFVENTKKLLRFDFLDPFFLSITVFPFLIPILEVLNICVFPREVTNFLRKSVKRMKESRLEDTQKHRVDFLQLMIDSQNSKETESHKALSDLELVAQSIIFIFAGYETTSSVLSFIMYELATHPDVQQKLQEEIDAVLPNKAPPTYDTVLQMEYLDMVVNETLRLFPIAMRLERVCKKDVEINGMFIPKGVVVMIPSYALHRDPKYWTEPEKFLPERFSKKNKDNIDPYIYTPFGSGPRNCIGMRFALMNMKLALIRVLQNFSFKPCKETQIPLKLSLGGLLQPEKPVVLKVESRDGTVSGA
CYP2C9, sequence (P11712 whole entry): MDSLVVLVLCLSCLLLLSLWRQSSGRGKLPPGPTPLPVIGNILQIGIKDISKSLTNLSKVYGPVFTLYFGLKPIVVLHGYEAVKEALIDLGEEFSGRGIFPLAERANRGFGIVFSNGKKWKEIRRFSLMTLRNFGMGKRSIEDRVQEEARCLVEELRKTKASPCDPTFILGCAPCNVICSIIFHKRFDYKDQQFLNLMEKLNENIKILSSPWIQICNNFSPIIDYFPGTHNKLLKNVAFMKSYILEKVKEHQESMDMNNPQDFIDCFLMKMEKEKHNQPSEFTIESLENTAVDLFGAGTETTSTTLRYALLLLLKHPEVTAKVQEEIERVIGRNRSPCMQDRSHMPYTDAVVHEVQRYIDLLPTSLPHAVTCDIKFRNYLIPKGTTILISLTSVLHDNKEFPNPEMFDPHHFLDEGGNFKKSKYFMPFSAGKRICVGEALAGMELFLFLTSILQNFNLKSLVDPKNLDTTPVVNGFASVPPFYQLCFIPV
CYP2D6, sequence (P10635 whole entry): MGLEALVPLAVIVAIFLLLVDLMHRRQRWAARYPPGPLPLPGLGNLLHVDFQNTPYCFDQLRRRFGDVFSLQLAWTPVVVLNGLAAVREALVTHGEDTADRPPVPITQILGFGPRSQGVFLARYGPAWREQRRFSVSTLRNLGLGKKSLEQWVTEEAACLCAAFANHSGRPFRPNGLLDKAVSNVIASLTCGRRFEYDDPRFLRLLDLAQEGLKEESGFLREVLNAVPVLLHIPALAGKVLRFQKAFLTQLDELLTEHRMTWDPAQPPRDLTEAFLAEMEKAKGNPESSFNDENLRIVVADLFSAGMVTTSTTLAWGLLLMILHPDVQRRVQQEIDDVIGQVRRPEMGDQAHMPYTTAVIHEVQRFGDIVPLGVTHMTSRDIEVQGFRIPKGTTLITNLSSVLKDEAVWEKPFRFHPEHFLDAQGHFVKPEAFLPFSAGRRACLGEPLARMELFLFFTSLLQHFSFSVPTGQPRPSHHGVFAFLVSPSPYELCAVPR

In the case of `O=[N+]([O-])c1ccc(CNc2nc(NCc3cccc(C(F)(F)F)c3)nc3[nH]cnc23)cc1` [TNP, N6-(4-nitrobenzyl)-N2-(3-(trifluoromethyl)benzyl)-9H-purine-2,6-diamine], the “Crossing of the BBB” value ([1]; mice) is reported as “does not efficiently cross the BBB”, the half-life ([1]; mouse, plasma, ip, 20 mg/kg) is reported as roughly 6 h and the “TNP concentration in plasma” value ([1]; single dose 20 mg/kg i.p., chow fed mice, 1–6 h post-treatment) is reported as 5 to 10 µM. For the same compound, the Lean mass (HFD-fed mice; 10 mg/kg BW daily) was “unaltered”, the “Average RER” value (HFD-fed mice; [8]) was “unaltered” and the Average activity (HFD-fed mice; [8]) was “unaltered”. For the same compound, the “Energy expenditure (EE)” value (HFD-fed mice; [8]) was “higher EE especially during nighttime”, the VO2 consumption (HFD-fed mice; [8]) was “higher VO2 consumption” and the Daily energy intake (HFD-fed mice; 10 mg/kg BW daily, 7th week, vs vehicle) was “similar”. The “Glucose disposal following glucose (GTT) and insulin injections (ITT)” value (HFD-fed mice; 10 mg/kg BW daily, 8th and 9th week) was “efficient glucose disposals”, the Body weight gain (HFD-fed mice; 10 mg/kg BW daily, after 10 weeks (injection stopped)) was 2.9 g and the Body weight (HFD-fed mice; 10 mg/kg BW daily, after 10 weeks of HFD and TNP) was 27.8 g. The “Glucose disposal following glucose injection (GTT)” value (HFD-fed mice; 2 weeks after TNP withdrawal) was “efficient glucose disposal”, the Body weight gain (HFD-fed mice; 18-week, eight weeks after TNP withdrawal) was 19.3 g and the Body weight (HFD-fed mice; 18-week, eight weeks after TNP withdrawal, HFD continued) was 44.3 g. For the same compound, the “Glucose tolerance (GTT)” value (HFD-fed mice; four weeks after TNP withdrawal) was “become glucose intolerant”, the Body weight (HFD-fed mice; onset of the experiment (before treatment)) was 24.9 g and the “Weight gain during the withdrawal period” value (HFD-fed mice; weeks 10 to 18, TNP-withdrawn mice) was 16.4 g. For the same compound, the inhibition at 10 μM (CYP3A4) was 98%, the fraction unbound at 6 h, 1 μM [2] was 0.083 and the inhibition at 10 μM (CYP2D6) was 76%. The “Glucose disposal following glucose injection (GTT)” value (DIO mice [3]; 12th day) was “efficient glucose disposal”, the “Glucose disposal following insulin injection (ITT)” value (DIO mice [3]; 17th day) was “disposes glucose more efficiently” and the “Fatty liver (histology)” value (DIO mice [3]; 18 days) was “ameliorates fatty liver”. For the same compound, the Serum glycerol levels (DIO mice [3]; 18 days) was “does not alter”, the Serum insulin level (DIO mice [3]; 18 days) was “not significantly altered” and the “Serum levels of cholesterol or triglycerides” value (DIO mice [3]; 18 days) was “not altered”. The “Reduction of fat mass by treatment” value (DIO mice [3]; 18 days, DIO mice, QNMR) was roughly 3 g, the “Akt S473 phosphorylation in the IWAT depot, enhancement vs vehicle” value (DIO mice [3]; 18 days, densitometry) was 4 fold and the “Serum levels of AST and ALT” value (DIO mice [3]; 18 days, vs vehicle) was “less”. For the same compound, the “UCP1 mRNA expression in the IWAT” value (DIO mice [3]; 18 days, vs vehicle) was “higher”, the “Weight of the EWAT depot” value (DIO mice [3]; 18 days, vs vehicle) was “significantly less” and the Daily energy intake (DIO mice [3]; after 7 days) was “does not influence daily energy intake”. For the same compound, the “Glucose disposal following exogenous insulin treatment (ITT)” value (DIO mice [4]; 30 °C, after 4-weeks of TNP injection) was “significantly improved”, the “Average decrease in body weight” value (DIO mice [4]; 30 °C, after 8-weeks of injection) was roughly 0.7 g and the “Serum levels of total cholesterol and HDL” value (DIO mice [4]; thermoneutral temperature) was “unaltered at thermoneutral temperature”. For the same compound, the “Akt phosphorylation at S473 in liver and EWAT” value (lean/CD-fed mice) was “does not alter”, the “Glucose disposal (GTT)” value (lean/CD-fed mice) was “does not influence” and the “Cytosolic Zn2+ levels” value (cortical neurons) was “slightly elevates”. For the same compound, the “Ca2+ levels” value [5] was “slightly elevates”, the “Basal or isoproterenol induced lipolysis (glycerol release)” value (3T3L1 adipocytes) was “does not influence” and the inhibition at 10 μM (CYP2C9) was 92%. For the same compound, the fraction unbound at 6 h, 1 μM [6] was 0.07 to 0.1, the “TNP mediated weight loss” value (IP6K1-KO mice; 10 mg/kg BW daily, 10 weeks) was “resistant to Rev-TNP mediated weight loss” and the “Total fat, lean, and fluid masses” value (IP6K1-KO mice; 10 mg/kg BW daily, 10 weeks) was “unaltered”. The Body weight (IP6K1-KO mice; 10 mg/kg BW daily, after 10-week of treatment) was roughly 33 g, the “Glucose disposal (GTT)” value (IP6K1-KO mice; after 5 weeks of TNP treatment) was “not altered” and the half-life at 1 μM [7] was 0.533 h. For the same compound, the Insulin secretion (MIN6 cells) was “reduces insulin secretion” and the Sterility of males (chow-fed male mice) was “do not display sterility”.
